p47phox inh: p47phox (human) inhibition; p47phox/p22phox peptide binding, fluorescence polarization, 2 h; inhibition, % at 24.7 µM; 220,000 compounds, 0.53% hits; AID 1274;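 note: 0% = p47phox with labelled peptide and 100% = labelled peptide alone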
14-3-3 Bad PPI: disrupts binding of bovine 14-3-3 zeta to phospho-Bad peptide. 220,000 compounds, 0.71% hits. TR-FRET 14-3-3zeta/Dy647-pBad peptide displacement, 1 h. inhibition, % at 21.7 µM. P63103;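 active = inhibition above about 70%, limit read from the data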;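 note: 0% = full 14-3-3 plus peptide FRET controls and 100% = background without 14-3-3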
EBV gp42 block: blocks Epstein-Barr virus glycoprotein 42 binding; Q1HVG2; Fluorescence polarization binding assay, mP read-out; inhibition, % (tested at 21.74 µM); 220,000 compounds, 0.42% hits; AID 1085; in the data active = inhibition above about 50%
Target sequence (Q1HVG2 whole entry, looked up): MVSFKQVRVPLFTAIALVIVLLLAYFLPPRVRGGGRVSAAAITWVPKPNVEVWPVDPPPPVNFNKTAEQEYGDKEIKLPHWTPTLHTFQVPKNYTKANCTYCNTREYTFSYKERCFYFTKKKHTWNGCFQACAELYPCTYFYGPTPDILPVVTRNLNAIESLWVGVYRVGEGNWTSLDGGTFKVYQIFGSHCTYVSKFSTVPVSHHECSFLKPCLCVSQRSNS
WT yeast gro inh: growth inhibition of WT yeast, mitochondrial fusion screen | mitochondrial fusion phenotypic screen, WT strain | inhibition, % at 10 µM | 190,000 compounds, 2.1% hits | AID 1362; in the data active = inhibition above about 58%; tested in S. cerevisiae
eIF4E-4G inh: inhibitors of eIF4E and eIF4G interaction in translation initiation | P63073+Q04637 | TR-FRET eIF4E-eIF4GI(517-606) binding, 2 h | inhibition, % at 21.7 µM | 220,000 compounds, 0.37% hits | AID 782;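 note: 0% = full FRET control wells and 100% = background wells lacking eIF4GI fragment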
RBBP9 inh: human RBBP9 hydrolase inhibition; recombinant RBBP9, FP-Rh probe fluorescence polarization; inhibition, % at 7.94 µM; 220,000 compounds, 0.2% hits; AID 1515;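 active = inhibition above the campaign mean of all tested compounds plus 3 SD, cut at about 14% in these data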;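 note: plate controls were DMSO wells with RBBP9 for no effect and wells lacking RBBP9 protein for full effect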
Target sequence (O75884 whole entry, looked up): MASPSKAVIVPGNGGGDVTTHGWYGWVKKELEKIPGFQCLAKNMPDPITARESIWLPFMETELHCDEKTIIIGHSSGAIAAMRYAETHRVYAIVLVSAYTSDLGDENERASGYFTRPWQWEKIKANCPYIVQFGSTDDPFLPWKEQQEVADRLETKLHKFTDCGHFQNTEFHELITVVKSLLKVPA
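System: RBBP9 protein / Buffer or medium: Tris/NaCl buffer pH 8.0 with 0.1% Pluronic / Probe or stimulus: Serine-hydrolase probe FP-Rh, 375 nM pre-mixing / Dosing: 7.94 µM single dose, 0.794% DMSO / Times: enzyme-compound preincubation 30 min, then probe labeling 45 min, 25 °C / Technique: fluorescence polarization (mP), excitation 525 nm, emission 598 nm / Replication: singlicate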
Starred values were filed as active, the others as inactive; nt = no result given; [ ] = another dose, or the depositor's remark. Sampled rows, rich in hits. Any-hit rate of the full collection: about 3.7%.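 Rule for the calls, unless noted: active = inhibition above about 30% (limit read from the data); inactive = the rest.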

SMILES	p47phox inh	14-3-3 Bad PPI	EBV gp42 block	WT yeast gro inh	eIF4E-4G inh	RBBP9 inh
Cc1cccc(OP(=O)(Oc2ccccc2)OC(c2ccccc2)C(F)(F)F)c1 (stereo unspecified)	-5	-5	5	46	1	-7
CN(C)c1ccc(/C=C/c2cc[n+](C)c3ccccc23)cc1	-35	-58	-9	78*	-22	-13
COc1ccc(C2NCCc3[nH]cnc32)cc1 (stereo unspecified)	-5	-5	-1	-19	0	-6
CC(=O)OC1N=C(c2ccccc2)c2cc(Br)ccc2NC1=O (stereo unspecified)	-1	1	-17	0	-8	1
O=c1[nH]c2ccccc2n1CCCN1CCC(n2c(=O)[nH]c3cc(Cl)ccc32)CC1	-6	92*	-7	-10	0	3
CSc1nnc(C2CCNCC2)n1C	-5	87*	-10	65*	6	-6
O=c1[nH]c(=O)n(Cc2ccco2)c(O)c1C=NC1CC1	-17	-1	-17	2	3	-3
O=C(Cc1ccccc1)OCn1nnc2ccccc2c1=O	6	18	-15	-13	59*[fluorescence artefact?]	-4
Nc1ccncc1	-4	-1	-1	1	-1	-9
NC(=O)c1ccc(C(=O)Nc2ccc([As](=O)(O)O)cc2)cc1	0	1	3	nt	90*	2
CC(C)(C#CCCCCC#CC(C)(C)[N+](C)(C)C)[N+](C)(C)C	-4	-3	-49	nt	15	-3
Cc1cccc(-n2c(-c3cccs3)nc3ccccc3c2=O)c1	-13	71*	3	-4	1	-5
CN(C)c1ccc(CN2CC=C(c3ccc(F)cc3)CC2)cc1	-6	73*	-14	22	10	-3
CN(C)[C@@H]1C(=O)C(C(N)=O)=C(O)[C@@]2(O)C(=O)C3=C(O)c4c(O)cccc4[C@@](C)(O)[C@H]3[C@H](O)[C@@H]12	-9	89*	4	2	47*	5
O=C(Cc1cc(=O)[nH]c(=O)[nH]1)N1CCN(CCO)CC1	-9	-4	-9	-5	-1	3
O=c1c2ccccc2nc(-c2cccs2)n1-c1ccccc1	-9	5	-4	-5	-1	4
Cn1c(O)c(C=NC2CCN(Cc3ccccc3)CC2)c(=O)[nH]c1=O	-4	1	2	nt	80*	-4
Brc1ccc2c(c1)C(OC1CN3CCC1CC3)c1ccccc1CS2 (stereo unspecified)	-6	-8	-6	82*	5	1
CC(C)[C@@]1(NC(=O)[C@@H]2C[C@@H]3c4cccc5[nH]cc(c45)C[C@H]3N(C)C2)O[C@@]2(O)[C@@H]3CCCN3C(=O)[C@H](Cc3ccccc3)N2C1=O	-10	2	12	-13	-4	-1
CN1Cc2c(c(C#N)c(N)n(C)c2=S)CC1(C)C	8	-6	52*	-9	2	-4
CCn1nc(/C=C/c2ccccc2)nc2c(=O)n(C)c(=O)nc1-2	-7	-17	-14	90*	-1	-4
N#CCCn1cc(C(=O)Nc2ccccc2Br)c(-c2ccc3c(c2)OCCO3)n1	-9	-2	2	-3	1	-9
Cn1c(O)c(C=NCCN2CCNCC2)c(=O)[nH]c1=O	3	3	-10	nt	-1	3
O=c1[nH]c(=S)n(CCC2=CCCCC2)c(O)c1C=NC1CCN(Cc2ccccc2)CC1	-226	4	-48	78*	1	0
CCOC(=O)C1=C(N)Oc2cc(C)oc(=O)c2C12C(=O)N1c3c(cccc32)C(C)CC1(C)C (stereo unspecified)	-6	70*	-11	9	-12	-4
SMILES	p47phox inh	14-3-3 Bad PPI	EBV gp42 block	WT yeast gro inh	eIF4E-4G inh	RBBP9 inh
C/C1=C\[C@@H](C)C/C=C/[C@H]2[C@@H]3O[C@]3(C)[C@@H](C)[C@H]3[C@H](Cc4c[nH]c5ccccc45)NC(=O)[C@]32C(=O)/C=C/C(=O)[C@@H]1O	-13	7	-17	71*	3	0
CCOc1ccc(-n2c(O)c(C=Nc3ccc(N(CC)CC)cc3)c(=O)[nH]c2=O)cc1	-42	-15	82*	-15	-2	-1
O=c1[nH]c(=O)n(Cc2ccccc2Cl)c(O)c1/C=C1/C=CC=N1	-135	0	58*	-9	9	-15
CCn1c(O)c(C=Nc2ccc(N3CCOCC3)c(Br)c2)c(=O)n(CC)c1=S	-20	-1	-12	-24	4	3
CCOC(=O)c1c(NC(=O)C(c2ccccc2)c2ccccc2)sc2c1C1CCN2CC1	-77	79*	-20	0	2	-8
C=CCN1C(=O)NC(=O)/C(=C/c2cc3c4c(c2)CCCN4CCC3)C1=O	-206	-19	-92	21	12	-4
COc1ccc(NC(=S)NC(NC(=O)CF)C(Cl)(Cl)Cl)c([N+](=O)[O-])c1 (stereo unspecified)	-4	8	-9	-10	20	0
CCCCCCn1c(N)c(C(=O)NCCN2CCOCC2)c2nc3ccccc3nc21	-36	4	3	86*	1	0
COc1ccc(-n2c(O)c(C=NCc3ccc4c(c3)OCO4)c(=O)[nH]c2=O)cc1	2	0	-1	nt	-5	-5
CC(NC1=NCCS1)c1ccccc1 (stereo unspecified)	9	-12	1	-9	2	-4
O=c1cccc2n1CC1CC2CN(Cc2cccc(Cl)c2Cl)C1 (stereo unspecified)	-11	-2	-11	-3	-3	-2
CC(C)C[C@H]1C(=O)N2CCCC2[C@]2(O)O[C@](NC(=O)[C@@H]3C=C4c5cccc6[nH]cc(c56)CC4N(C)C3)(C(C)C)C(=O)N12 (stereo partly specified)	-4	-1	97*	4	8	-4
O=C1NC(=O)C(CCc2ccncc2)(CCc2ccncc2)C(=O)N1Cc1ccccc1	-12	-9	4	6	87*	-12
CCn1c(O)c(C=NCCN2CCOCC2)c(=O)[nH]c1=S	-79	-1	-12	nt	3	-2
CCOC(=O)C1=C(N)Oc2cc(C)oc(=O)c2C12C(=O)N1c3c(cccc32)C(C)=CC1(C)C (stereo unspecified)	-26	1	-7	4	1	-7
COc1ccc(CC(=O)N2CCN(C)CC2)cc1	-13	9	-20	-7	4	-2
Cc1c(C(c2ccc(Br)cc2)c2c(O)c3ccccc3oc2=O)c(=O)n(-c2ccccc2)n1C (stereo unspecified)	53*	1	0	18	-2	-4
O=C(c1ccc(Cl)cc1)C1CCCN(Cc2ccc3nonc3c2)C1 (stereo unspecified)	48*	-5	-12	56	6	-4
CCc1ccc(NC(=O)CN2CC(c3ccccc3)CC2=O)cc1 (stereo unspecified)	-10	8	-8	nt	4	-8
